molecular target: T1, Cannabinoid receptor 2 (Homo sapiens, UniProt P34972); assay: Displacement of [3H]CP-55940 from human recombinant CB2 receptor expressed in HEK293 cells; type: cell-based; conditions: read-out: Ki
T1 sequence (P34972 whole entry): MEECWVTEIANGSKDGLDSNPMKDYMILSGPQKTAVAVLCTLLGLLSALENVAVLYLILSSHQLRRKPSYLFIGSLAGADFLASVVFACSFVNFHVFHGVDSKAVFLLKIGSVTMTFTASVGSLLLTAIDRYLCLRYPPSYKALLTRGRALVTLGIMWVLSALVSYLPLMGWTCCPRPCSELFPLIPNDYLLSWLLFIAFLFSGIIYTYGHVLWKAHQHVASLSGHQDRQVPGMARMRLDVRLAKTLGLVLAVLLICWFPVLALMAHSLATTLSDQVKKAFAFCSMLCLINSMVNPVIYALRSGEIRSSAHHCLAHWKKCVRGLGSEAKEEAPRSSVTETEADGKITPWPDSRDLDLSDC

SMILES | Ki [nM]
CN(C)CCn1cc(C(=O)C2C(C)(C)C2(C)C)c2ccccc21 | 1.9
CC(C)[C@H]1CC[C@H](C(=O)c2cn(CCN3CCOCC3)c3ccccc23)CC1 | 190
CC1(C)C(C(=O)c2cn(CCn3cccc3)c3ccccc23)C1(C)C | 1.8
CC1(C)C(C(=O)c2cn(CCN3C(=O)CCC3=O)c3ccccc23)C1(C)C | 170
CC1(C)C(C(=O)c2cn(CCN3CCCC3)c3ccccc23)C1(C)C | 5.8
CC1(C)C(C(=O)c2cn(CCC(N)=O)c3ccccc23)C1(C)C | 220
CCCn1cc(C(=O)C2C(C)(C)C2(C)C)c2ccccc21 | 9.2
O=C(c1cn(CC2CCOCC2)c2ccccc12)C1CCCC1 | 11
O=C(c1cn(CCN2CCOCC2)c2ccccc12)C1CCCCC1 | 138
COC(=O)CCn1cc(C(=O)C2C(C)(C)C2(C)C)c2ccccc21 | 2.9
CC1(C)C(C(=O)c2cn(CCN3CCCC3=O)c3ccccc23)C1(C)C | 55
CC[C@H]1CC[C@H](C(=O)c2cn(CCN3CCOCC3)c3ccccc23)CC1 | 16
CC1(C)C(C(=O)c2cn(CCCCCO)c3ccccc23)C1(C)C | 0.71

same assay, conditions: read-out: pKi (converted)

SMILES | Ki [nM]
CC1(C)C(C(=O)c2cn(CCN3CCCC3=O)c3ccccc23)C1(C)C | 53.7

molecular target: Cannabinoid receptor 1 (Homo sapiens, UniProt P21554); assay: Displacement of [3H]CP-55940 from human recombinant CB1 receptor expressed in CHO cells; type: cell-based; conditions: read-out: Ki
Sequence (P21554 whole entry): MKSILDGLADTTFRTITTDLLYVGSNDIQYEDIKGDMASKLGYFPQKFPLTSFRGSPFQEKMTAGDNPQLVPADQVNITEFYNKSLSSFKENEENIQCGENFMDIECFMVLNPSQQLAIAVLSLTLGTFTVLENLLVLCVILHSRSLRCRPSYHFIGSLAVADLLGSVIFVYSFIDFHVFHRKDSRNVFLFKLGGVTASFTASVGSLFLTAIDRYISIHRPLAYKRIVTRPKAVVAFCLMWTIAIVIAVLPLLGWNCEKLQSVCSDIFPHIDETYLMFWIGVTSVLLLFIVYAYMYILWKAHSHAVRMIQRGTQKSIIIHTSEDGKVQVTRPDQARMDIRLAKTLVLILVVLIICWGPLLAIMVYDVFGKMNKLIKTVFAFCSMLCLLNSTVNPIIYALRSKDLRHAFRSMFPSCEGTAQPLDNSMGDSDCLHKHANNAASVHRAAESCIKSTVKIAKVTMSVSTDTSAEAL

SMILES | Ki [nM]
CN(C)CCn1cc(C(=O)C2C(C)(C)C2(C)C)c2ccccc21 | > 10000
CC(C)[C@H]1CC[C@H](C(=O)c2cn(CCN3CCOCC3)c3ccccc23)CC1 | > 10000
CC1(C)C(C(=O)c2cn(CCn3cccc3)c3ccccc23)C1(C)C | 310
CC1(C)C(C(=O)c2cn(CCN3C(=O)CCC3=O)c3ccccc23)C1(C)C | > 10000
CC1(C)C(C(=O)c2cn(CCN3CCCC3)c3ccccc23)C1(C)C | > 10000
CC1(C)C(C(=O)c2cn(CCC(N)=O)c3ccccc23)C1(C)C | > 10000
CCCn1cc(C(=O)C2C(C)(C)C2(C)C)c2ccccc21 | 4300
O=C(c1cn(CC2CCOCC2)c2ccccc12)C1CCCC1 | 131
O=C(c1cn(CCN2CCOCC2)c2ccccc12)C1CCCCC1 | 1630
COC(=O)CCn1cc(C(=O)C2C(C)(C)C2(C)C)c2ccccc21 | 1830
CC1(C)C(C(=O)c2cn(CCN3CCCC3=O)c3ccccc23)C1(C)C | > 10000
CC[C@H]1CC[C@H](C(=O)c2cn(CCN3CCOCC3)c3ccccc23)CC1 | 616
CC1(C)C(C(=O)c2cn(CCCCCO)c3ccccc23)C1(C)C | 680

species on record: Homo sapiens; assay: Selectivity ratio of Ki for human recombinant CB1 receptor to Ki for human recombinant CB2 receptor; conditions: not given
In short: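 Membranes were from HEK cells stably expressing human CB2 and CHO cells stably expressing human CB1. Competition was run against 0.5 nM [3H]CP-55,940 in 50 mM Tris-HCl pH 7.4, 2.5 mM EDTA, 5 mM MgCl2, 0.05% fatty-acid-free BSA, for 90 min at 30 °C, then filtered. Nonspecific binding was set with 10 μM unlabeled CP-55,940. Ki came from one-site fits. Mean ± SEM, ≥3 experiments in duplicate.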

SMILES | Ratio Ki
CN(C)CCn1cc(C(=O)C2C(C)(C)C2(C)C)c2ccccc21 | > 5260
CC(C)[C@H]1CC[C@H](C(=O)c2cn(CCN3CCOCC3)c3ccccc23)CC1 | > 53
CC1(C)C(C(=O)c2cn(CCn3cccc3)c3ccccc23)C1(C)C | 172
CC1(C)C(C(=O)c2cn(CCN3C(=O)CCC3=O)c3ccccc23)C1(C)C | > 59
CC1(C)C(C(=O)c2cn(CCN3CCCC3)c3ccccc23)C1(C)C | > 1720
CCCn1cc(C(=O)C2C(C)(C)C2(C)C)c2ccccc21 | 467
O=C(c1cn(CC2CCOCC2)c2ccccc12)C1CCCC1 | 12
O=C(c1cn(CCN2CCOCC2)c2ccccc12)C1CCCCC1 | 12
COC(=O)CCn1cc(C(=O)C2C(C)(C)C2(C)C)c2ccccc21 | 631
CC1(C)C(C(=O)c2cn(CCN3CCCC3=O)c3ccccc23)C1(C)C | > 182
CC[C@H]1CC[C@H](C(=O)c2cn(CCN3CCOCC3)c3ccccc23)CC1 | 39
CC1(C)C(C(=O)c2cn(CCCCCO)c3ccccc23)C1(C)C | 958

molecular target: T1, Cannabinoid receptor 2; assay: Agonist activity at human recombinant CB2 receptor expressed in HEK293 cells coexpressing Galphaq/o5 assessed as calcium mobilization by FLIPR assay; type: functional, cell-based; conditions: not given
In short: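 HEK cells stably coexpressing human CB2 and chimeric Gαq/o5 were seeded at 75 000 cells/well the day before and loaded with no-wash calcium dye. Mean ± SEM, ≥3 experiments in duplicate.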

SMILES | EC50 [nM]
CN(C)CCn1cc(C(=O)C2C(C)(C)C2(C)C)c2ccccc21 | 35
CC(C)[C@H]1CC[C@H](C(=O)c2cn(CCN3CCOCC3)c3ccccc23)CC1 | > 10000
CC1(C)C(C(=O)c2cn(CCn3cccc3)c3ccccc23)C1(C)C | 54
CC1(C)C(C(=O)c2cn(CCN3C(=O)CCC3=O)c3ccccc23)C1(C)C | 77
CC1(C)C(C(=O)c2cn(CCN3CCCC3)c3ccccc23)C1(C)C | 70
CC1(C)C(C(=O)c2cn(CCC(N)=O)c3ccccc23)C1(C)C | 294
CCCn1cc(C(=O)C2C(C)(C)C2(C)C)c2ccccc21 | 36
O=C(c1cn(CC2CCOCC2)c2ccccc12)C1CCCC1 | 20
O=C(c1cn(CCN2CCOCC2)c2ccccc12)C1CCCCC1 | 86
COC(=O)CCn1cc(C(=O)C2C(C)(C)C2(C)C)c2ccccc21 | 17
CC1(C)C(C(=O)c2cn(CCN3CCCC3=O)c3ccccc23)C1(C)C | 55
CC[C@H]1CC[C@H](C(=O)c2cn(CCN3CCOCC3)c3ccccc23)CC1 | 85
CC1(C)C(C(=O)c2cn(CCCCCO)c3ccccc23)C1(C)C | 11

molecular target: T1, Cannabinoid receptor 2; assay: Agonist activity at human recombinant CB2 receptor expressed in HEK293 cells coexpressing Galphaq/o5 assessed as calcium mobilization by FLIPR assay relative to CP-55940; type: functional, cell-based; conditions: not given
In short: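 HEK cells stably coexpressing human CB2 and chimeric Gαq/o5 were seeded at 75 000 cells/well the day before and loaded with no-wash calcium dye. […] Mean ± SEM, ≥3 experiments in duplicate.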

SMILES | Activity [%]
CN(C)CCn1cc(C(=O)C2C(C)(C)C2(C)C)c2ccccc21 | 105
CC1(C)C(C(=O)c2cn(CCn3cccc3)c3ccccc23)C1(C)C | 97
CC1(C)C(C(=O)c2cn(CCN3C(=O)CCC3=O)c3ccccc23)C1(C)C | 34
CC1(C)C(C(=O)c2cn(CCN3CCCC3)c3ccccc23)C1(C)C | 84
CC1(C)C(C(=O)c2cn(CCC(N)=O)c3ccccc23)C1(C)C | 107
CCCn1cc(C(=O)C2C(C)(C)C2(C)C)c2ccccc21 | 114
O=C(c1cn(CC2CCOCC2)c2ccccc12)C1CCCC1 | 64
O=C(c1cn(CCN2CCOCC2)c2ccccc12)C1CCCCC1 | 44
COC(=O)CCn1cc(C(=O)C2C(C)(C)C2(C)C)c2ccccc21 | 109
CC1(C)C(C(=O)c2cn(CCN3CCCC3=O)c3ccccc23)C1(C)C | 97
CC[C@H]1CC[C@H](C(=O)c2cn(CCN3CCOCC3)c3ccccc23)CC1 | 59
CC1(C)C(C(=O)c2cn(CCCCCO)c3ccccc23)C1(C)C | 79

Source: ChEMBL document CHEMBL1156767, “Indol-3-ylcycloalkyl ketones: effects of N1 substituted indole side chain variations on CB(2) cannabinoid receptor activity” (J Med Chem, 2010)
